Assay results reported in paper PMC8177101 (Chemical research in toxicology, 2020).
pIC50: −log10 of the molar value.

Key:
[1] = CellTiter Glo cytotoxicity; format: cell-based; details: human
Summary of the method: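 Human HapMap lymphoblastoid lines grown in RPMI 1640 with 15% heat-inactivated FBS at 37 °C, 5% CO2, low passage (<10). Preliminary cytotoxicity dose-response to the test compound (a diepoxide) read by CellTiter Glo as cellular ATP level; IC50 taken from the dose-response curves.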

[2] = system: HapMap lymphoblastoid cell lines; experiment: Apoptosis, Annexin V / PI flow cytometry; format: cell-based, human; details: 0, 5 or 10 μM DEB, 24 h, 18 cell lines; Anova p < 0.001
[3] = system: HapMap lymphoblastoid cell lines; experiment: Micronuclei; format: cell-based, human; details: then 96 h in fresh media, averaged over all cell lines
Summary of the method: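 Ten GSTT1-negative and 8 GSTT1-positive lymphoblastoid lines were grown in RPMI 1640 with 15% heat-inactivated FBS at 37 °C, 5% CO2, passage <10. Cells were seeded at 0.5 million per 4 ml and rested 24 h. They were exposed to 0, 5 or 10 μM test compound for 6 h in triplicate, pelleted, then held 96 h in fresh medium. Micronuclei were scored with the Litron kit by flow cytometry.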

[4] = ref [10], [11]; cited from earlier work

## C1OC1C1CO1 (centres unmarked) [DEB, 1,2,3,4-diepoxybutane]
[1]
  pIC50: 5.22 to 5.70
[2]
  percentage of Annexin V-labeled cells: increase in the percentage of Annexin V-labeled cells
[3]; 5 μM DEB 6 h
  fold increase of mean percent of MN positive cells: 1.8 fold
[3]; 10 μM DEB 6 h
  fold increase of mean percent of MN positive cells: 2.4 fold
[4]
  mutagenic potency as compared to BD-derived monoepoxides: up to 200 fold
